Our source for the Concentration and Ki values is ChEMBL document CHEMBL1122336, “Aromatic amidines: comparison of their ability to block respiratory syncytial virus induced cell fusion and to inhibit plasmin, urokinase, thrombin, and trypsin” (J Med Chem, 1983).

Assay [1] has as its system HEp-2. The assay can be described thus: Minimum concentration required for the complete blockage of virus induced cell […]; cytotoxic at 100 uM. The assay is classed as functional, cell-based. Particulars: Homo sapiens.
A further assay has as its target Plasminogen (Homo sapiens, UniProt P00747). Briefly: Inhibition constant against human plasminogen. In outline:
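Amidase assay with plasmin on N-benzoyl-DL-arginine p-nitroanilide (BAPNA), run at pH 7.6 and 37 °C. Ki was derived from a Dixon plot of reciprocal initial velocities against inhibitor concentrations at two substrate levels.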

The target of the next assay is Prothrombin (Bos taurus, UniProt P00735). Briefly: Inhibition constant against bovine thrombin.
Another assay has as its target T1, Serine protease 1 (Bos taurus, UniProt P00760).
T1 sequence (P00760 whole entry): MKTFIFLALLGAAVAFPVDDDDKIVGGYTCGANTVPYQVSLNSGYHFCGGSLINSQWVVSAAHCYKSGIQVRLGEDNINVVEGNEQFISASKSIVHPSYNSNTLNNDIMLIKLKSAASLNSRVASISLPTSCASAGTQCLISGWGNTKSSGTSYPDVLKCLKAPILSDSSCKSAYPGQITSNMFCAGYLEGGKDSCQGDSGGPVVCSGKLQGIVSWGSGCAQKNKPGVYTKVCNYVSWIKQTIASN
The assay can be described thus: Inhibition constant against bovine trypsin.

The target of assay [2] is T2, Urokinase-type plasminogen activator (Homo sapiens, UniProt P00749). Briefly: Inhibition constant against Urokinase.
For assay [3], the system named is HEp-2. Briefly: Minimum concentration required for the complete blockage of virus induced cell […]; NB means no blockage of cell fusion at the highest concentration where there is cytotoxicity at 100 uM. The assay is classed as functional, cell-based. Particulars: Homo sapiens.
Assay [4] relates to HEp-2. The assay can be described thus: Minimum concentration required for the complete blockage of virus induced cell division. As to conditions: Homo sapiens. In kind it is functional, cell-based. In outline:
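HEp-2 cells (MEM + 10% FBS, passages 370–376, mycoplasma-free) seeded to ~10^6 cells/well at 72 h; RS virus A2 strain adsorbed at 0.1 MOI for 2 h at 36 °C. Wells rinsed, then given inhibitor at 100, 10, 1.0, 0.5 or 0.1 in MEM with 2% FBS and 1% Me2SO. Fusion blockage and toxicity scored at 72 h.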

The target of assay [5] is T2, Urokinase-type plasminogen activator. Briefly: Inhibition constant against Urokinase; nonlinear kinetics. In outline: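 Amidase assay with urokinase on the substrate L-pyroglutamylglycyl-L-arginine p-nitroanilide (S-2444), run at pH 8.1 and 37 °C. Ki was read from a Dixon plot: the reciprocal of initial velocity was plotted against inhibitor concentration at two substrate concentrations.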

For assay [6], the system named is HEp-2. The assay can be described thus: Minimum concentration required for the complete blockage of virus induced cell […]; NB means no blockage of cell fusion at the highest concentration where there is cytotoxicity at 10 uM. As to conditions: Homo sapiens. In kind it is functional, cell-based.

Sequence of Plasminogen (P00747 97-580 limits assumed): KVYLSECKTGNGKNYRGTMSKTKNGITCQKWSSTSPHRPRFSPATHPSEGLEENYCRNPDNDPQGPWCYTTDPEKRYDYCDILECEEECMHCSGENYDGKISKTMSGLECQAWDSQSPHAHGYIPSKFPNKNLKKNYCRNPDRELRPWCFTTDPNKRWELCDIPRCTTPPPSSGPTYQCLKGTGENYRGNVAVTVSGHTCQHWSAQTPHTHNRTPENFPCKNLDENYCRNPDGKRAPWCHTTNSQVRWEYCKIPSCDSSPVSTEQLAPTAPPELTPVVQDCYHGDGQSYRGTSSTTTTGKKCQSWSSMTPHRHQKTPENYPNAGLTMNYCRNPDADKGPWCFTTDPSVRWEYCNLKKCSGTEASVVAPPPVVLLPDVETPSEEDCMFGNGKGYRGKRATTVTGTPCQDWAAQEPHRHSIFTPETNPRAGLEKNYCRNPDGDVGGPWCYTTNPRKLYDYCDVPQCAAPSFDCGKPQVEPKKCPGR
Sequence of Plasminogen (P00747 581-810 limits assumed): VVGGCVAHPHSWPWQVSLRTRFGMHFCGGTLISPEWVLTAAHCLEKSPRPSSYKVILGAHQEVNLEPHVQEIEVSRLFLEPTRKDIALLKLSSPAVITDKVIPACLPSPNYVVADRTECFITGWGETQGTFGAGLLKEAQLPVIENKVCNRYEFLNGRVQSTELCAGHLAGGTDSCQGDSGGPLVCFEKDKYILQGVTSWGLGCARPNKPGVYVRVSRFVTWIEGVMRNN

Compound `N=C(N)c1ccc(Cn2ccc3cc(C(=N)N)ccc32)cc1` displayed a Concentration with HEp-2 [1] of 10 µM. Also, the results for the Ki at Plasminogen, at Prothrombin and on Serine protease 1 were 60 µM, 24.8 µM and 3.18 µM, respectively.

As for `CC(=O)c1c[nH]c2cc(C(=N)N)ccc12`, the Ki (usually the dissociation constant of the complex between target and ligand, obtained from inhibition or displacement) on Plasminogen was over 1000 µM; at Prothrombin it was 1890 µM; in assay [2], over 100 µM; at Serine protease 1, over 1000 µM. Moreover, in the assay on HEp-2 [3], the Concentration result is on record as “Cytotoxic”.

In the case of `CCC(=O)c1cc2ccc(C(=N)N)cc2[nH]1`, the Ki at Plasminogen was found to be 61.5 µM; on Prothrombin it was 55 µM; in assay [2] it was 40.3 µM; on Serine protease 1 it was 15.3 µM. The Concentration result in the assay with HEp-2 [3] is on record as “Cytotoxic”.

`N=C(N)c1ccc2c(ccn2Cc2cccc([N+](=O)[O-])c2)c1`: the Concentration in the assay with HEp-2 [1] came out at 10 µM. For the same compound, the Ki at Plasminogen is over 100 µM; at Prothrombin, 6.39 µM; at Serine protease 1, 7.77 µM.

As for `N=C(N)c1ccc(Cn2ccc3cc([N+](=O)[O-])ccc32)cc1`, the Ki on Plasminogen was over 400 µM; at Prothrombin, 164 µM; in [2], over 200 µM; on Serine protease 1, 3.44 µM. The Concentration entry with HEp-2 [3] is “Cytotoxic”.

`N=C(N)c1ccc2nc(Cc3nc4ccc(C(=N)N)cc4[nH]3)[nH]c2c1` displayed a Ki on Plasminogen of 2.65 µM. The compound also returned a Concentration with HEp-2 [4] of 0.5 µM.

Consider `N=C(N)c1ccc2[nH]c(Oc3ccc(-c4nc5cc(C(=N)N)ccc5[nH]4)cc3)nc2c1`, for which the Ki is about 200 µM on Plasminogen, 3.94 µM at Prothrombin, “nonlinear kinectics” in assay [5] and 4.67 µM at Serine protease 1. Moreover, the Concentration result with HEp-2 [3] is given as “Cytotoxic”.

As to `N=C(N)c1ccc2c(C(=O)c3ccccc3)c[nH]c2c1`, the Ki at Plasminogen is over 200 µM; at Prothrombin, 176 µM; in [2], 267 µM; at Serine protease 1 it was over 100 µM. Besides, the Concentration entry in the assay with HEp-2 [3] was “Cytotoxic”.

In the assay on HEp-2 [1], `N=C(N)c1ccc2c(ccn2Cc2ccc([N+](=O)[O-])cc2N)c1` gave a Concentration of 10 µM. The Ki at Plasminogen was determined as 100 µM; on Prothrombin, 4.8 µM; in assay [2], 40 µM; on Serine protease 1, 5.31 µM.

In the case of `N=C(N)c1ccc(OCCCCOc2ccc(-c3nc4ccc(C(=N)N)cc4[nH]3)cc2)cc1`, the Ki is 8.18 µM at Plasminogen and 4.47 µM in [2].

Regarding `N=C(N)c1ccc(OCCCCCOc2ccc(-c3nc4cc(C(=N)N)ccc4[nH]3)cc2)cc1`, the Ki at Plasminogen is 3.83 µM; in assay [2], 8 µM. The Concentration result in the assay on HEp-2 [6] is “Cytotoxic”.

Consider `N=C(N)c1ccc2c(ccn2Cc2ccccc2)c1`, for which the Ki stood at 844 µM at Plasminogen, 20.1 µM on Prothrombin, 191 µM in assay [2] and 15.4 µM at Serine protease 1. For the same compound, the Concentration entry in the assay with HEp-2 [3] was “Cytotoxic”.

As to `N=C(N)c1ccc2[nH]ccc2c1`, the Ki on Plasminogen came to 112 µM; at Prothrombin, 7.68 µM; in assay [2] it was 131 µM; on Serine protease 1, 29.1 µM.

In the assay on HEp-2 [1], `N=C(N)c1ccc(Cn2ccc3ccccc32)cc1` registered a Concentration of 1 µM. Besides, the results for the Ki at Plasminogen and at Prothrombin were 111 µM and 13.1 µM, respectively.

Take `N=C(N)c1ccc2c(ccn2Cc2cccc(N)c2)c1`: the results for the Ki on Plasminogen, on Prothrombin and at Serine protease 1 were 164 µM, 15.4 µM and 16.8 µM, respectively. Further, the Concentration result in the assay with HEp-2 [3] is “Cytotoxic”.

For `N=C(N)c1ccc2c(C=O)c[nH]c2c1`, the Ki is 43 µM on Plasminogen, over 1000 µM on Prothrombin, 10.6 µM in assay [2] and 25.5 µM on Serine protease 1.

For the compound `N=C(N)c1ccc(OCCCOc2ccc(-c3nc4ccc(C(=N)N)cc4[nH]3)cc2)cc1`, the Ki on Plasminogen was determined as 8.19 µM; in [2], 17.8 µM.

Take `N=C(N)c1ccc2c(C(=O)C(F)(F)F)c[nH]c2c1`: the Ki is over 1000 µM on Plasminogen, 1510 µM on Prothrombin, over 100 µM in assay [2] and over 1000 µM at Serine protease 1. The Concentration entry in the assay on HEp-2 [3] is recorded as “Cytotoxic”.

As for `N=C(N)c1ccc(OCCCOc2ccc(-c3nc4cc(C(=N)N)ccc4[nH]3)cc2)cc1`, in the assay with HEp-2 [1], the Concentration is 10 µM.

For `N=C(N)c1ccc2c(ccn2CCCCn2ccc3cc(C(=N)N)ccc32)c1`, the Concentration in the assay with HEp-2 [1] came to 10 µM. Besides, the Ki was found to be 2.93 µM on Plasminogen, 11.1 µM at Prothrombin, 9.96 µM in [2] and 3.2 µM at Serine protease 1.

`N=C(N)c1cccc(Cn2ccc3cc(C(=N)N)ccc32)c1` showed a Concentration in the assay with HEp-2 [1] of 10 µM. In addition, the Ki on Plasminogen turned out to be 65.6 µM; on Prothrombin, 22.4 µM; at Serine protease 1, 8.29 µM.

For the compound `Cn1ccc2cc(C(=N)N)ccc21`, the Ki is over 1000 µM on Plasminogen, 35.2 µM at Prothrombin, 196 µM in assay [2] and 85.3 µM at Serine protease 1.

With `N=C(N)c1ccc(Cn2ccc3cc(C(=N)N)ccc32)c(Cl)c1`, in the assay on HEp-2 [1], the Concentration came to 10 µM. Besides, the Ki on Plasminogen was over 700 µM; on Prothrombin, 47.8 µM; on Serine protease 1 it was 5.31 µM.

For `N=C(N)c1ccc(OCCOc2ccc(-c3nc4ccc(C(=N)N)cc4[nH]3)cc2)cc1`, the Ki at Plasminogen stood at 3.9 µM; in assay [2], 12 µM.

With `N=C(N)c1ccc(OCCOc2ccc(-c3nc4cc(C(=N)N)ccc4[nH]3)cc2)cc1`, the Concentration in the assay on HEp-2 [1] was found to be 10 µM.

With `N=C(N)c1ccc(OCCCCOc2ccc(-c3nc4cc(C(=N)N)ccc4[nH]3)cc2)cc1`, in the assay on HEp-2 [6], the Concentration entry is reported as “Cytotoxic”.

For `CCn1ccc2cc(C(=N)N)ccc21`, the Concentration with HEp-2 [1] amounted to 10 µM. For the same compound, the Ki is over 400 µM at Plasminogen, 42.8 µM at Prothrombin, 280 µM in assay [2] and 137 µM on Serine protease 1.
